According to ChEMBL document CHEMBL1126988, “Quinolone antibacterials containing the new 7-[3-(1-aminoethyl)-1- pyrrolidinyl] side chain: the effects of the 1-aminoethyl moiety and its stereochemical configurations on potency and in vivo efficacy” (J Med Chem, 1993):
Values after ≈ are worked out from the molar mass of the structure shown.

Legend:
Format in all cases: functional
Escherichia coli [1] = test: Antibacterial activity in vitro against Escherichia coli Vogel; settings: Escherichia coli; read-out: MIC
Summary of the method: (§1)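 Standard microtitration broth assay against a panel of 10 Gram-positive and Gram-negative organisms. MIC read in µg/mL and averaged over multiple experiments.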

Escherichia coli [2] = test: Antibacterial activity against Escherichia coli Vogel after oral administration in mouse; settings: Escherichia coli, po; read-out: PD50
Escherichia coli [3] = test: Antibacterial activity against Escherichia coli Vogel after subcutaneous administration in mouse; settings: Escherichia coli, sc; read-out: PD50
Enterobacter cloacae = test: Minimum inhibitory concentration in vitro against Enterobacter cloacae MA 2646; settings: Enterobacter cloacae; read-out: MIC
Enterococcus faecalis = test: Minimum inhibitory concentration was evaluated in vitro against Enterococcus faecalis MGH-2; summary of the method: as §1
Klebsiella pneumoniae = test: Minimum inhibitory concentration was evaluated in vitro against Klebsiella pneumoniae MGH2; settings: Klebsiella pneumoniae; read-out: MIC; summary of the method: as §1
Providencia rettgeri = test: Minimum inhibitory concentration was evaluated in vitro against Providencia rettgeri M1771; settings: Providencia rettgeri; read-out: MIC; summary of the method: as §1
Pseudomonas aeruginosa = test: Minimum inhibitory concentration was evaluated in vitro against Pseudomonas aeruginosa UI-18; settings: Pseudomonas aeruginosa; read-out: MIC; summary of the method: as §1
Staphylococcus aureus [4] = test: Minimum inhibitory concentration was evaluated in vitro against Staphylococcus aureus H 228; summary of the method: as §1
Staphylococcus aureus [5] = test: Minimum inhibitory concentration was evaluated in vitro against Staphylococcus aureus UC 76; summary of the method: as §1
Streptococcus pneumoniae = test: Minimum inhibitory concentration was evaluated in vitro against Streptococcus pneumoniae SV-1; summary of the method: as §1
Streptococcus pyogenes [6] = test: Antibacterial activity measured as mouse protection against Streptococcus pyogenes C 203 after subcutaneous administration; settings: Streptococcus pyogenes, C 203, sc; read-out: PD50
Streptococcus pyogenes [7] = test: Compounds were evaluated in vivo for antibacterial activity for mouse protection against Streptococcus pyogenes C 203 after oral administration; settings: Streptococcus pyogenes, C 203, po; read-out: PD50
Streptococcus pyogenes [8] = test: Minimum inhibitory concentration was evaluated in vitro against Streptococcus pyogenes C 203; summary of the method: as §1
[9] = Enterococcus faecalis, read-out: MIC
[10] = Staphylococcus aureus, read-out: MIC
[11] = Streptococcus pneumoniae, read-out: MIC
[12] = Streptococcus pyogenes, read-out: MIC

Row | Compound | MIC (Escherichia coli [1]) [µg/mL] | ED50 (Escherichia coli [2]) [mg/kg] | ED50 (Escherichia coli [3]) [mg/kg] | MIC (Enterobacter cloacae) [µg/mL] | MIC (Enterococcus faecalis; [9]) [µg/mL] | MIC (Klebsiella pneumoniae) [µg/mL] | MIC (Providencia rettgeri) [µg/mL] | MIC (Pseudomonas aeruginosa) [µg/mL] | MIC (Staphylococcus aureus [4]; [10]) [µg/mL] | MIC (Staphylococcus aureus [5]; [10]) [µg/mL] | MIC (Streptococcus pneumoniae; [11]) [µg/mL] | ED50 (Streptococcus pyogenes [6]) [mg/kg] | ED50 (Streptococcus pyogenes [7]) [mg/kg] | MIC (Streptococcus pyogenes [8]; [12]) [µg/mL] | MIC (Enterococcus faecalis) [µg/mL] | MIC (Staphylococcus aureus [4]) [µg/mL] | MIC (Staphylococcus aureus [5]) [µg/mL] | MIC (Streptococcus pneumoniae) [µg/mL] | MIC (Streptococcus pyogenes [8]) [µg/mL]
1 | CCn1cc(C(=O)O)c(=O)c2cc(F)c(N3CCC(N)C3)c(OC)c21 (stereo not drawn) | 0.2 (≈ 0.572 µM) | 13 | 7 | 0.2 (≈ 0.572 µM) | 0.4 (≈ 1.14 µM) | 0.2 (≈ 0.572 µM) | 0.4 (≈ 1.14 µM) | 0.8 (≈ 2.29 µM) | 0.2 (≈ 0.572 µM) | 0.05 (≈ 0.143 µM) | 0.4 (≈ 1.14 µM) | 25 | 74 | 0.2 (≈ 0.572 µM) |  |  |  |  | 
2 | NCC1CCN(c2c(F)cc3c(=O)c(C(=O)O)cn(C4CC4)c3c2F)C1 (stereo not drawn) | 0.025 (≈ 0.0688 µM) | 6 | 1 | 0.013 (≈ 0.0358 µM) | 0.013 (≈ 0.0358 µM) | 0.05 (≈ 0.138 µM) | 0.1 (≈ 0.275 µM) | 0.2 (≈ 0.55 µM) | 0.013 (≈ 0.0358 µM) | 0.003 (≈ 0.00826 µM) | 0.006 (≈ 0.0165 µM) | 0.4 | 4 | 0.003 (≈ 0.00826 µM) |  |  |  |  | 
3 | CCNCC1CCN(c2c(F)cc3c(=O)c(C(=O)O)cn(C4CC4)c3c2C(F)(F)F)C1 (stereo not drawn) |  | 5 | 2 |  |  |  |  |  |  | 0.025 (≈ 0.0566 µM) |  | 1 | 2 |  |  |  |  |  | 
4 | COc1c(N2CCC(C)(CN)C2)c(F)cc2c(=O)c(C(=O)O)cn(C3CC3)c12 (stereo not drawn) | 0.1 (≈ 0.257 µM) | 18 | 3 | 0.1 (≈ 0.257 µM) | 0.025 (≈ 0.0642 µM) | 0.2 (≈ 0.514 µM) | 0.4 (≈ 1.03 µM) | 1.6 (≈ 4.11 µM) | 0.025 (≈ 0.0642 µM) | 0.006 (≈ 0.0154 µM) | 0.013 (≈ 0.0334 µM) | 1 | 5 | 0.013 (≈ 0.0334 µM) |  |  |  |  | 
5 | CCn1cc(C(=O)O)c(=O)c2cc(F)c(N3CCC(CN)C3)c(F)c21 (stereo not drawn) | 0.1 (≈ 0.285 µM) | 90 | 1 | 0.2 (≈ 0.569 µM) | 0.1 (≈ 0.285 µM) | 0.4 (≈ 1.14 µM) | 0.4 (≈ 1.14 µM) | 0.4 (≈ 1.14 µM) | 0.1 (≈ 0.285 µM) | 0.1 (≈ 0.285 µM) | 0.1 (≈ 0.285 µM) | 5 | 100 | 0.05 (≈ 0.142 µM) |  |  |  |  | 
6 | CN[C@H](C)[C@@H]1CCN(c2c(F)cc3c(=O)c(C(=O)O)cn(C4CC4)c3c2OC)C1 | 0.1 (≈ 0.248 µM) | 12 | 3 | 0.1 (≈ 0.248 µM) | 0.05 (≈ 0.124 µM) | 0.2 (≈ 0.496 µM) | 0.4 (≈ 0.991 µM) | 3.1 (≈ 7.68 µM) | 0.05 (≈ 0.124 µM) | 0.013 (≈ 0.0322 µM) | 0.013 (≈ 0.0322 µM) | 1 | 4 | 0.025 (≈ 0.062 µM) |  |  |  |  | 
7 | CNCC1CCN(c2cc3c(cc2F)c(=O)c(C(=O)O)cn3C2CC2)C1 (stereo not drawn) | 0.1 (≈ 0.278 µM) | 35 | 2 | 0.2 (≈ 0.556 µM) | 0.1 (≈ 0.278 µM) | 0.2 (≈ 0.556 µM) | 0.4 (≈ 1.11 µM) | 0.8 (≈ 2.23 µM) | 0.2 (≈ 0.556 µM) | 0.025 (≈ 0.0696 µM) | 0.05 (≈ 0.139 µM) | 5 | > 50 | 0.05 (≈ 0.139 µM) |  |  |  |  | 
8 | CCNCC1CCN(c2nc3c(cc2F)c(=O)c(C(=O)O)cn3C2CC2)C1 (stereo not drawn) | 0.1 (≈ 0.267 µM) | 7 | 1 | 0.2 (≈ 0.534 µM) | 0.1 (≈ 0.267 µM) | 0.2 (≈ 0.534 µM) | 0.8 (≈ 2.14 µM) | 0.8 (≈ 2.14 µM) | 0.1 (≈ 0.267 µM) | 0.05 (≈ 0.134 µM) | 0.1 (≈ 0.267 µM) | 8 | 17 | 0.2 (≈ 0.534 µM) |  |  |  |  | 
9 | NCC1CCN(c2c(F)c(N)c3c(=O)c(C(=O)O)cn(C4CC4)c3c2F)C1 (stereo not drawn) | 0.013 (≈ 0.0344 µM) | 12 | 1 | 0.025 (≈ 0.0661 µM) | 0.013 (≈ 0.0344 µM) | 0.025 (≈ 0.0661 µM) | 0.05 (≈ 0.132 µM) | 0.1 (≈ 0.264 µM) | 0.006 (≈ 0.0159 µM) | 0.003 (≈ 0.00793 µM) | 0.003 (≈ 0.00793 µM) | 0.6 | 11 | 0.003 (≈ 0.00793 µM) |  |  |  |  | 
10 | CCN[C@H](C)[C@H]1CCN(c2cc3c(cc2F)c(=O)c(C(=O)O)cn3C2CC2)C1 (mixture of isomers; form 2) | 0.2 | 13 | 2 | 0.2 |  | 0.4 | 0.8 | 6.3 |  |  |  | 1 | 8 |  | 0.1 | 0.1 | 0.025 | 0.05 | 0.05
11 | NC1CCN(c2c(F)cc3c(=O)c(C(=O)O)cn(C4CC4)c3c2F)C1 (stereo not drawn) |  | 1 |  | 0.025 (≈ 0.0716 µM) | 0.05 (≈ 0.143 µM) |  | 0.05 (≈ 0.143 µM) | 0.1 (≈ 0.286 µM) |  |  |  | 2 | 8 |  |  |  |  |  | 
